Here are results for 48 sequences from the EternaBench riboswitch data.

The subject of this data set is MS2 coat protein. Nature of the data set: apparent Kd, MS2 coat protein; higher = weaker binding; RNA-MaP array; FMN 200 µM where present. The method in brief:
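Apparent Kd: the median of filtered binding-curve fits from single clusters. Designs were transcribed on Illumina sequencing-chip clusters by stalled E. coli RNA polymerase and titrated with SNAP-549-labelled MS2 coat protein from 0.7 or 1.5 nM, doubling to 3 µM, in 100 mM Tris-HCl pH 7.5, 80 mM KCl, 4 mM MgCl2, BSA, DTT, yeast tRNA and Tween-20. Each series ran without and then with constant ligand, and green signal was normalised to red-channel RNA signal and control-cluster median Fmax.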

[1] abbreviates: designed as: OFF switch for flavin mononucleotide, no ligand.
The mark [2] stands for this setting: ligand present: flavin mononucleotide, designed as: OFF switch for flavin mononucleotide.
[3] abbreviates: designed as: ON switch for flavin mononucleotide, no ligand.
The mark [4] stands for this setting: ligand present: flavin mononucleotide, designed as: ON switch for flavin mononucleotide.

With “GCAUGCUAUGUCAGGAUAUACCUCUGGAUACAUAGGUAGAAGGGACAUGAGGAUCACCCAUGUCCUAAACAUGC”, the apparent Kd (usually the concentration giving half-maximal binding under the conditions of the assay) turned out to be 12.2 nM under setting [1] and 13.4 nM under setting [2].

“AUAUCUUACCAAGGAUAUUUAAGAUUUGUGUAGACAUGAGGAUCACCCAUGUGGCGUUAGUCACGGGAGAAGGUGGUUUGAUAU”: the “apparent Kd” value under setting [3] stood at 140 nM and the “apparent Kd” value under setting [4] was 648 nM.

Turning to “AAAUAAACUACCAAAAUAUCCUCACAUGAGGAUCACCCAUGUCAGGAUAUUUGUCCUAAAAGGACAGAGAAGGGACGUGGUAGA”, the “apparent Kd” value amounted to 5.63 nM under setting [1] and 10.7 nM under setting [2].

As for “AAGUGCUAAGGAUAUAUAUGGAUAUACAUUUAUGUAGAACUACAUGAGGAUCACCCAUGUAGAAGGUAGCAAUA”, the “apparent Kd” value under setting [1] amounted to 25.3 nM and the “apparent Kd” value under setting [2] was 42.3 nM.

For “UCAUUUAUUACAGGAUAUGUUAGAAUUCAGUUGUUUGGUUAUUACAUAUUAACAGAAGGGUAGAACAUGAGGAUCACCCAUGUA”, the “apparent Kd” value under setting [3] amounted to 114 nM and the “apparent Kd” value under setting [4] is 81.5 nM.

On to “CAGUACUGAGGAUAUACAUGAGGAUCACCCAUGUGUUCCAGCUAGGAAACUAGCAAAAGUAGAAGGCUGUACUG”, for which the “apparent Kd” value is, setting by setting: under setting [1], 16.9 nM; under setting [2], 172 nM.

Turning to “UAAAAGACUAGUAUGGUAACCUUCACAUGAGGAUCACCCAUGUAGGAUAUGAGCAGAAAAUCUGCUCAGAAGGACAUGCUAGUC”, the “apparent Kd” value stood at 3.73 nM under setting [1] and 4.25 nM under setting [2].

Turning to “CAAUUGGCACAGAAGGGUGACAUGAGGAUCACCCAUGUAGCGUGGCACUCAGGAGGAACCACGCCACAGGAUAUGUGCCGGCAC”, the “apparent Kd” value under setting [3] came to 88.5 nM and the “apparent Kd” value under setting [4] turned out to be 86.8 nM.

Turning to “UGUGUGUGGCAGGAUAUGCCGGUCGUUGGACGGGUAGAAGGGUCUACAUGAGGAUCACCCAUGUGGCCGGUUGG”, the “apparent Kd” value by setting is: under setting [1], 18.4 nM; under setting [2], 20.2 nM.

Regarding “AGUCAGACAGGAUAUACGUGGAUGGAACACUUAUUUCCACUACAUGAGGAUCACCCAUGUAGAAGGGUCUGACA”, the “apparent Kd” value reads like this: under setting [1], 18.8 nM; under setting [2], 19.7 nM.

Consider “GAACAUGAGGAUCACCCAUGUUCUCCAGAAGGCCGUACAUUUAAAAGUGGAUGGAUUAGUGUUGCGGAGGAUAUGGAGGUGCAA”, for which the “apparent Kd” value reads like this: under setting [3], 72 nM; under setting [4], 17.8 nM.

As for “ACUGGUCGAGGAUAUACAUUCGUGCUUCGGCACGUAAGAUCACAUGAGGAUCACCCAUGUAGAAGGCGACCAGU”, the “apparent Kd” value runs as follows: under setting [1], 104 nM; under setting [2], 732 nM.

As for “GCGGAACAUGAGGAUCACCCAUGUAUCCCAAAUAUGGACUCACAGGAUAUCCCGAGUUUCCAGUGGGAGAAGGGUGACUCCAGA”, the “apparent Kd” value by setting is: under setting [3], 21.7 nM; under setting [4], 11.1 nM.

As to “UUUAAGUCAGGAUAUCGUUAAUUUAAUUGUUUGUUUUAGUUCGAGAAGGGACAUGAGGAUCACCCAUGUAAUUU”, the “apparent Kd” value reads like this: under setting [1], 34.3 nM; under setting [2], 38.9 nM.

Consider “CUGUUAUAGGUCCAUUUUUUCAACAUGAGGAUCACCCAUGUGCAGGAUAUCGUGAUAAUUUUCAUCGAGAAGGGCAUAGUCACG”, for which the “apparent Kd” value runs as follows: under setting [1], 24.9 nM; under setting [2], 40.1 nM.

“UCCUACAUCGGAGGAUAUCAUGUGUAAACAUGAGGAUCACCCAUGUCGUACGAGAGUACGGAGAUUGAGAAGGCCGAUGUAGGU”: the “apparent Kd” value runs as follows: under setting [3], 96 nM; under setting [4], 17.2 nM.

Take “UUUGUUUUGCAAGGAUAUGUUUAAUUUUAUUUUCCUUACACAUGAGGAUCACCCAUGUUAUUCUUACAGAAGGUGCGUAAUUUG”: the “apparent Kd” value came to 165 nM under setting [1] and 166 nM under setting [2].

As to “ACAAAACAUGAGGAUCACCCAUGUGAGGAUAUGCGAAACAAACAAACAAACAAACAAAGCAGAAGGCACAACAA”, the “apparent Kd” value by setting is: under setting [1], 22.7 nM; under setting [2], 37.1 nM.

As to “GCUUAUAGAGGAUAUACAGAUUAUUACAUGAGGAUCACCCAUGUUCUUCAAUGUAUAUAUGUAGAAGGCUAAGGAU”, the “apparent Kd” value is 61.5 nM under setting [1] and 257 nM under setting [2].

For “GUUGGUGUAGAAGGAUAUUGGUGAGGCGUCUUGUACAUGAGGAUCACCCAUGUCAUUCUGCACGCCGAGAAGGUCUGCAAUUGG”, the “apparent Kd” value was found to be 67.9 nM under setting [3] and 57 nM under setting [4].

As to “CUCAUGUGAGGAUAUCAGUAGUAAAAAAAAAAAAUUACUACUGAGAAGGCACAUGAGGAUCACCCAUGUGACUU”, the “apparent Kd” value reads like this: under setting [1], 34.8 nM; under setting [2], 30.6 nM.

As for “UGUCGGAGCAGAGGAUAUUACAUGAGGAUCACCCAUGUUUGAACCAAUAGCUGGAAACAGCAAUGUAAGAAGGCUGCUCCGACA”, the “apparent Kd” value under setting [1] came to 91.2 nM and the “apparent Kd” value under setting [2] is 242 nM.

Take “GUUAAGUGAGGAUAUGGUGAGUAGUGCCUGAGCGCUGCUCACCAGAAGGCACAUGAGGAUCACCCAUGUAUAGC”: the “apparent Kd” value under setting [1] came out at 15.7 nM and the “apparent Kd” value under setting [2] came out at 28 nM.

With “AGAUAGUCAGGAUAUACGUGGAUGGAACACUUAUUUCCACUACAUGAGGAUCACCCAUGUAGAAGGGACUAUCA”, the “apparent Kd” value was found to be 17.8 nM under setting [1] and 17.8 nM under setting [2].

For “GUUGGCGUAGAAGGAUAUUGGUGAUGCGUCUUGUACAUGAGGAUCACCCAUGUCACUCUGCACGCCGAGAAGGUCUGCAAAUGG”, the “apparent Kd” value by setting is: under setting [3], 110 nM; under setting [4], 87.6 nM.

On to “CAAUAACCCUCAUGUACCUGAGGACAUGAGGAUCACCCAUGUAAGGAUAUAGCCAUUAAAUCUAACUAGAAGGUAUAAAUAACC”, for which the “apparent Kd” value under setting [1] was 1090 nM and the “apparent Kd” value under setting [2] was found to be 552 nM.

With “CGCACUGAUAGAGGAUAUGUUUAACAUGAGGAUCACCCAUGUGUACAAGUAUCAAUAUUUAUGUAACAGAAGGCUAUUAGUGCG”, the “apparent Kd” value worked out at 5.77 nM under setting [1] and 5.47 nM under setting [2].

Take “GCGCACUAAGUGAGGAUAUCGUUUAUUUUUAGGAUCGAGAAGGCACAUGAGGAUCACCCAUGUUUGACGUGCGC”: the “apparent Kd” value amounted to 20.9 nM under setting [1] and 14.1 nM under setting [2].

Regarding “AACACGAGAGGUGUUGUCUAAUCACAUGAGGAUCACCCAUGUAAGGAUAUCGCGGCUAUCGGCAUCGAGAAGGUACAGGGUGCA”, the “apparent Kd” value is, setting by setting: under setting [1], 165 nM; under setting [2], 58.9 nM.

On to “GAUUACAUGAGGAUCACCCAUGUACAGGUGAUUCUCGGUACGAGAAGGGCGGAGGGUCACCACACGCAGGAUAUCGAGCAAAGG”, for which the “apparent Kd” value reads like this: under setting [1], 231 nM; under setting [2], 65.4 nM.

In the case of “GGAUGACAAAGUCAUCCAAUUCGAACAUGAGGAUCACCCAUGUAGGAUAUGCUACACAAAGUGUAGCAGAAGGACAUGUGCUUU”, the “apparent Kd” value worked out at 36.5 nM under setting [1] and 169 nM under setting [2].

On to “ACCCAUGUCCAAGGAUAUGUACUCACAUGAGGAUCACCCAUGUAAAAGGGAGCAGAAGGUGGUACAUGUUAGAGAAUAAUAAAC”, for which the “apparent Kd” value by setting is: under setting [3], 129 nM; under setting [4], 11.4 nM.

Consider “CCUAUGUGAGGAUAUGUCUGGUCUUCUUUUAUUUUUUACAGACAGAAGGCACAUGAGGAUCACCCAUGUCAGAC”, for which the “apparent Kd” value by setting is: under setting [1], 23.2 nM; under setting [2], 64.7 nM.

On to “GGACGUAAAGAGAAGGGCUACUGGUUGAAACCUGCGGCCUCUGGAACAUGAGGAUCACCCAUGUAGCAGGAUAUCUUUGCACCA”, for which the “apparent Kd” value is, setting by setting: under setting [1], 157 nM; under setting [2], 26.7 nM.

Regarding “AUCAGCUCGUCAGGAUAUACGGCACUGCGUCAGCAGUGUGGUAAGAUCACAUGAGGAUCACCCAUGUAGAAGGGACGAGCUGAU”, the “apparent Kd” value runs as follows: under setting [1], 8.06 nM; under setting [2], 84.6 nM.

Turning to “UAAAUCUUGUAAGGAUAUACACGAGAUUCAAGUGUAGAAGGUACUUACAUGAGGAUCACCCAUGUAUACAUGGAUAAUAGAUAU”, the “apparent Kd” value is 211 nM under setting [3] and 64.5 nM under setting [4].

Turning to “GAUCAACAUGAGGAUCACCCAUGUGAGGAUAUGAUACUAUGUACUUCGGUACAUAGUAUCAGAAGGCAUAUGAA”, the “apparent Kd” value by setting is: under setting [1], 56.7 nM; under setting [2], 98.5 nM.

Regarding “AGGGAGUAAGGAUAUGCUGCUCGUCACUUGCGUGAUGAGUAGCAGAAGGUACAUGAGGAUCACCCAUGUAAAGA”, the “apparent Kd” value is 30 nM under setting [1] and 22.9 nM under setting [2].

For “ACAUGAGGAUCACCCAUGUACAUGGGUUUAAUUGUUUGUUACUAGGAUAUGUAUUUGAAUUUACAACAGAAGGAGUAUUAAUGU”, the “apparent Kd” value is, setting by setting: under setting [1], 985 nM; under setting [2], 414 nM.

Consider “CGUUCAGAGAACGAUACGAAUGGACAUGAGGAUCACCCAUGUAGAAGGACAACGGAAUAAACGUUGUAGGAUAUACAUUUAGUG”, for which the “apparent Kd” value reads like this: under setting [1], 53.7 nM; under setting [2], 134 nM.

On to “UGUCGGAGCAGAGGAUAUAACAUGAGGAUCACCCAUGUAUGAACCAAUAGCUGGAAACAGCAAUGUAAGAAGGCUGCUCCGACA”, for which the “apparent Kd” value was 5.8 nM under setting [1] and 6.69 nM under setting [2].

For the sequence “UGCCAGUUAGGAUAUGACUCGACAGACAUGAGGAUCACCCAUGUCCGAGUGUGUGUUUUUUCAGAAGGGACGGCCC”, the “apparent Kd” value under setting [1] stood at 25.1 nM and the “apparent Kd” value under setting [2] worked out at 30.4 nM.

As for “GUUAAUUAGUGAGGAUAUACAGUAUUUAAUACUGUAGAAGGCACAAUCCUCAAGACAUGAGGAUCACCCAUGUGAUAAUAAGCU”, the “apparent Kd” value by setting is: under setting [1], 35.4 nM; under setting [2], 139 nM.

Take “AUGUGCCUAGGAUAUACAUGAGGAUCACCCAUGUUAACACUGCAAUCAAGUUAAUAUUGUAGAAGGAGGUGUAA”: the “apparent Kd” value amounted to 27.6 nM under setting [1] and 27.5 nM under setting [2].

In the case of “AGAUAUAUACAUGAGGAUCACCCAUGUUAAUAGGUGUUUGUCAGAAGGCAUUAUGAGAGAAUUAAUGAGGAUAUGAAGUAUCAU”, the “apparent Kd” value under setting [3] worked out at 37.3 nM and the “apparent Kd” value under setting [4] amounted to 23 nM.

With “CGGGCGCGAGGAUAUACAUGAGGAUCACCCAUGUAGUGGGUUUGUUUCGGGCUUGCGUGUAGAAGGUGUGUUUG”, the “apparent Kd” value under setting [1] was 217 nM and the “apparent Kd” value under setting [2] is 172 nM.

As to “GUUAACGCAUGAGGAUAUGCUCACAUUUCAAGAGCAGAAGGUAUGUCUAUAGACAUGAGGAUCACCCAUGUAUUUAUCAUUGAA”, the “apparent Kd” value amounted to 166 nM under setting [3] and 42.5 nM under setting [4].

Consider “CAGCUACCCGAUAUGGGUUCAUGUGCAGAAGGCCAGGUACAUGAGGAUCACCCAUGUAAAGAUAUGGAGGAUAUGUUAGUGAAU”, for which the “apparent Kd” value under setting [3] was 149 nM and the “apparent Kd” value under setting [4] is 8.99 nM.
